Here are results for 1 molecule from ChEMBL document CHEMBL1671683, “Activity of linezolid in an in vitro pharmacokinetic-pharmacodynamic model using different dosages and Staphylococcus aureus and Enterococcus faecalis strains with and without a hypermutator phenotype” (Antimicrob Agents Chemother, 2010).

As usually defined, the Cmax is the peak of the concentration-time curve.

Data set [1] deals with Enterococcus faecalis. Description: Bactericidal activity against 24 hrs peripheral compartment culture samples of Enterococcus faecalis Ef1497 MutM3 in two-compartment pharmacokinetic/pharmacodynamic model assessed as effect on bacterial count at 600 mg, bid administered as 0.5 hr infusion. Type of data set: functional. In outline:
(§1)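 An 18-h culture concentrated 50-fold was injected into the peripheral compartment 3 h pre-sampling (~10^8 CFU/ml E. faecalis, 10^9 S. aureus). Counts came from dilution plating (detection limit 2–3 log10 CFU/ml), expressed as Δlog CFU/ml from treatment start. Run in duplicate.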

Data set [2] is described as follows: Apparent volume of distribution in two-compartment pharmacokinetic/pharmacodynamic model at 400 mg, bid administered as 0.5 hrs infusion. Type of data set: ADME, organism-based. Particulars: iv.
Data set [3] in a line: Cmax in two-compartment pharmacokinetic/pharmacodynamic model at 600 mg, bid administered as 0.5 hr infusion over 24 hrs. Type of data set: ADME, organism-based. Set-up: dose 600 mg. The settings on record: iv.
Data set [4] deals with Enterococcus faecalis. Nature of the data set: Bactericidal activity against 48 hrs peripheral compartment culture samples of Enterococcus faecalis Ef1497 in two-compartment pharmacokinetic/pharmacodynamic model assessed as effect on bacterial count at 600 mg, bid administered as 0.5 hr infusion. Type of data set: functional. In outline:
as §1

Data set [5] has as its system Staphylococcus aureus. Nature of the data set: Bactericidal activity against 12.5 hrs peripheral compartment culture samples of Staphylococcus aureus RN4220 MutS2 in two-compartment pharmacokinetic/pharmacodynamic model assessed as effect on bacterial count at 600 mg, bid administered as 0.5 hr infusion. Type of data set: functional. In outline:
as §1

The test system of data set [6] is Enterococcus faecalis. Nature of the data set: AUBC (0 to 24 hrs) in Enterococcus faecalis ATCC 29212 in two-compartment pharmacokinetic/pharmacodynamic model at 600 mg, bid administered as 0.5 hr infusion for 2 days. Type of data set: functional. In outline: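 Hollow-fibre two-compartment model in cation-adjusted, protein-free MH broth at 37°C. Human total-plasma linezolid profile simulated as 0.5-h infusion every 12 h for 48 h. Concentrated 18-h culture injected into the peripheral compartment 3 h before first sample, giving about 10^8 (E. faecalis) or 10^9 (S. aureus) CFU/ml. Viable counts by dilution plating over 0–24 h. Area indices calculated versus growth control curve. Duplicate runs.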

The subject of data set [7] is Enterococcus faecalis. Description: T>MIC in Enterococcus faecalis Ef1497 MutM3 in two-compartment pharmacokinetic/pharmacodynamic model at 600 mg, bid administered as 0.5 hr infusion for 2 days. Type of data set: functional.
The nature of data set [8]: Volume of distribution at steady state in two-compartment pharmacokinetic/pharmacodynamic model at 200 mg, bid administered as 0.5 hr infusion over 24 hrs. The data set is classed as ADME, organism-based. Particulars: iv, read-out: Vdss.
In data set [9] the test system is Enterococcus faecalis. Nature of the data set: Bactericidal activity against 1 hr peripheral compartment culture samples of Enterococcus faecalis Ef1497 in two-compartment pharmacokinetic/pharmacodynamic model assessed as effect on bacterial count at 800 mg, bid administered as 0.5 hr infusion. The data set is classed as functional. In outline:
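Two-compartment hollow-fibre model in cation-adjusted, protein-free MH broth, 37°C. Linezolid given as simulated 0.5-h infusion twice daily. Inoculum grown 18 h, concentrated 50-fold and placed in the peripheral compartment 3 h before t0. Peripheral samples at set times counted by dilution plating. First 10-fold dilution not plated, limiting detection to 2–3 log10 CFU/ml. Δlog CFU/ml taken from t0 count. Duplicates.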

The subject of data set [10] is Enterococcus faecalis. Nature of the data set: Bactericidal activity against 14 hrs peripheral compartment culture samples of Enterococcus faecalis Ef1497 in two-compartment pharmacokinetic/pharmacodynamic model assessed as effect on bacterial count at 600 mg, bid administered as 0.5 hr infusion. The data set is classed as functional. In outline:
as §1

The nature of data set [11]: Apparent volume of distribution in two-compartment pharmacokinetic/pharmacodynamic model at 600 mg, bid administered as 0.5 hrs infusion. The settings on record: iv.
In data set [12] the test system is Staphylococcus aureus. Nature of the data set: Bactericidal activity against 12 hrs peripheral compartment culture samples of Staphylococcus aureus RN4220 in two-compartment pharmacokinetic/pharmacodynamic model assessed as effect on bacterial count at 600 mg, bid administered as 0.5 hr infusion. The data set is classed as functional. The method in brief: as §1

In data set [13] the test system is Enterococcus faecalis. Description: Bactericidal activity against 13 hrs peripheral compartment culture samples of Enterococcus faecalis Ef1497 MutM3 in two-compartment pharmacokinetic/pharmacodynamic model assessed as effect on bacterial count at 600 mg, bid administered as 0.5 hr infusion. The data set is classed as functional. The method in brief:
as §1

Data set [14] deals with Enterococcus faecalis. Nature of the data set: Bactericidal activity against 2 hrs peripheral compartment culture samples of Enterococcus faecalis Ef1497 in two-compartment pharmacokinetic/pharmacodynamic model assessed as effect on bacterial count at 600 mg, bid administered as 0.5 hr infusion. The data set is classed as functional. The method in brief: as §1
Data set [15] in a line: Cmax in two-compartment pharmacokinetic/pharmacodynamic model at 200 mg, bid administered as 0.5 hr infusion over 24 hrs. Set-up: dose 200 mg. Particulars: iv. Type of data set: ADME, organism-based.

As for `CC(=O)NC[C@H]1CN(c2ccc(N3CCOCC3)c(F)c2)C(=O)O1` [LINEZOLID], the log10CFU/ml in data set [1] is recorded as 0.44; in data set [4], 0.39; in data set [5], -0.06; in data set [9], -0.02; in data set [10] it was 0.13; in data set [12], -0.15. Further, the log10CFU/ml in data set [13] came to 0.25; in data set [14] it was 0.08. Further, the Vd in data set [2] turned out to be 130 L; in data set [8], 117 L; in data set [11], 115 L. The Cmax in data set [3] came to 14600 ng/mL; in data set [15], 4790 ng/mL. The molecule also had an AUBC in data set [6] of 217.8 log10CFU/ml.hr. Further, the “fT>MIC” value in data set [7] was found to be 0%.
